Test results published in ChEMBL document CHEMBL4813946, “Discovery of novel 4-azaaryl-N-phenylpyrimidin-2-amine derivatives as potent and selective FLT3 inhibitors for acute myeloid leukaemia with FLT3 mutations” (Eur J Med Chem, 2021).
Activity calls are given as the source filed them. The calls are words filed in the database; no cut-off is given here.

Columns and labels:
[1] = molecular target: Cyclin-dependent kinase 1/cyclin B1 (Homo sapiens, UniProt P06493); assay: Inhibition of CDK1/cyclin B (unknown origin) using histone 1 protein substrate incubated for 120 mins measured after 40 mins incubation under dark by ADP-glo based luminescence assay; type: protein-complex assay
Chain of Cyclin-dependent kinase 1/cyclin B1 (P06493 whole entry): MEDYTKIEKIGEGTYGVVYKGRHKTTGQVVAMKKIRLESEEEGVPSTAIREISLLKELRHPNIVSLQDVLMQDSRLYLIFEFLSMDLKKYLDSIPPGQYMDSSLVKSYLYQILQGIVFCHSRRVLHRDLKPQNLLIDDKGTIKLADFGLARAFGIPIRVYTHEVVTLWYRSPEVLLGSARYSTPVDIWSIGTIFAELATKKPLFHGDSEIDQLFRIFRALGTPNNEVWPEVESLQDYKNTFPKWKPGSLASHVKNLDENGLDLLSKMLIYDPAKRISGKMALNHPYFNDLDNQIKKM
Chain of Cyclin-dependent kinase 1/cyclin B1 (P14635 whole entry, further chain): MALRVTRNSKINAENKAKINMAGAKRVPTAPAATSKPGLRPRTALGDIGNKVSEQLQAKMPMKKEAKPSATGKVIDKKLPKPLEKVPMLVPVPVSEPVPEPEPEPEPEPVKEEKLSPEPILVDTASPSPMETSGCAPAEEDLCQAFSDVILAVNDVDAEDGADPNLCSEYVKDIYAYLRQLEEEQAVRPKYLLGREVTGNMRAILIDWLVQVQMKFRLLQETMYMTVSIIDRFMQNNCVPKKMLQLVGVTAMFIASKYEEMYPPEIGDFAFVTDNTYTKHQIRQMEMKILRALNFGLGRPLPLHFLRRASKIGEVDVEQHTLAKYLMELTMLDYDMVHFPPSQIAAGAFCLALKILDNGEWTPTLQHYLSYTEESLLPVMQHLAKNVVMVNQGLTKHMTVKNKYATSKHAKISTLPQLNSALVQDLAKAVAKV
In short: (§1)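 In-house ADP-Glo assay with 2 mM DMSO stocks. Kinases were CDK1/cyclin B at 1 nM, CDK2/cyclin E1 at 10 nM and CDK7/cyclin H/MAT1 at 40 nM. Substrate was histone 1 for CDK1 and CDK2, and a RNA pol II CTD peptide for CDK7. Compound at 8–10 concentrations, 1:3 serial, final DMSO 0.5%. Reactions ran 60–120 min at room temperature, then ADP-Glo reagent 40 min in the dark, then detection reagent 40 min, read by luminescence. Ki was derived from IC50 by Cheng-Prusoff.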

[2] = molecular target: Cyclin-dependent kinase 2/cyclin E1 (Homo sapiens, UniProt P24941); assay: Inhibition of CDK2/cyclin E (unknown origin) using histone 1 protein substrate incubated for 120 mins measured after 40 mins incubation under dark by ADP-glo based luminescence assay; type: protein-complex assay; in short: as §1
[3] = Inhibition of FLT3 ITD-NPOS mutant (unknown origin) incubated for 120 mins by ADP-glo based luminescence assay; parameters: species or system Homo sapiens
[4] = Inhibition of FLT3 Y591-V592insVDFREYEYD mutant (unknown origin) incubated for 120 mins by ADP-glo based luminescence assay; parameters: species or system Homo sapiens
Jurkat = assay: Antiproliferative activity against human Jurkat cells harboring FLT3 knockout gene assessed as reduction in cell viability after 72 hrs by resazurin assay; type: functional
In short: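 Cells seeded and pre-incubated 24 h at 37 °C, 5% CO2, then given a five-fold dilution series of compound (from 10 mM DMSO stock) in medium, in triplicate. Resazurin added after 72 h exposure, 4 h in dark at 37 °C. Fluorescence read at 570/585 nm, normalised to DMSO vehicle. GI50 by non-linear regression; mean ± SD of at least two replicates.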

MV4-11 [5] = assay: Induction of apoptosis in human MV4-11 cells assessed as viable cells at 1 x GI50 concentration incubated for 24 hrs by annexin V-FITC and propidium iodide staining based flow cytometry (reference value: 84.68 %); type: functional
MV4-11 [6] = assay: Induction of apoptosis in human MV4-11 cells assessed as viable cells at 5 x GI50 concentration incubated for 24 hrs by annexin V-FITC and propidium iodide staining based flow cytometry (reference value: 84.68 %); type: functional
MV4-11 [7] = assay: Induction of apoptosis in human MV4-11 cells assessed as late apoptotic cells at 10 x GI50 concentration incubated for 24 hrs by annexin V-FITC and propidium iodide staining based flow cytometry (reference value: 12.45 %); type: functional
MV4-11 [8] = assay: Induction of apoptosis in human MV4-11 cells assessed as viable cells at 1 x GI50 concentration incubated for 48 hrs by annexin V-FITC and propidium iodide staining based flow cytometry (reference value: 91.87 %); type: functional
MV4-11 [9] = assay: Induction of apoptosis in human MV4-11 cells assessed as viable cells at 5 x GI50 concentration incubated for 48 hrs by annexin V-FITC and propidium iodide staining based flow cytometry (reference value: 91.87 %); type: functional
MV4-11 [10] = assay: Induction of apoptosis in human MV4-11 cells assessed as early apoptotic cells at 10 x GI50 concentration incubated for 48 hrs by annexin V-FITC and propidium iodide staining based flow cytometry (reference value: 1.08 %); type: functional
MV4-11 [11] = assay: Induction of apoptosis in human MV4-11 cells assessed as necrotic cells at 10 x GI50 concentration incubated for 48 hrs by annexin V-FITC and propidium iodide staining based flow cytometry (reference value: 0.45 %); type: functional
MV4-11 [12] = assay: Induction of apoptosis in human MV4-11 cells assessed as viable cells at 10 x GI50 concentration incubated for 48 hrs by annexin V-FITC and propidium iodide staining based flow cytometry (reference value: 91.87 %); type: functional
U-937 [13] = assay: Induction of apoptosis in human U937 cells assessed as late apoptotic cells at 1 x GI50 concentration incubated for 24 hrs by annexin V-FITC and propidium iodide staining based flow cytometry (reference value: 10.30 %); type: functional
U-937 [14] = assay: Induction of apoptosis in human U937 cells assessed as early apoptotic cells at 5 x GI50 concentration incubated for 24 hrs by annexin V-FITC and propidium iodide staining based flow cytometry (Rvb =1.81 %); type: functional
U-937 [15] = assay: Induction of apoptosis in human U937 cells assessed as late apoptotic cells at 5 x GI50 concentration incubated for 24 hrs by annexin V-FITC and propidium iodide staining based flow cytometry (Rvb =10.30 %); type: functional
U-937 [16] = assay: Induction of apoptosis in human U937 cells assessed as early apoptotic cells at 10 x GI50 concentration incubated for 24 hrs by annexin V-FITC and propidium iodide staining based flow cytometry (reference value: 1.81 %); type: functional
U-937 [17] = assay: Induction of apoptosis in human U937 cells assessed as late apoptotic cells at 10 x GI50 concentration incubated for 24 hrs by annexin V-FITC and propidium iodide staining based flow cytometry (reference value: 10.30 %); type: functional
U-937 [18] = assay: Induction of apoptosis in human U937 cells assessed as viable cells at 20 x GI50 concentration incubated for 24 hrs by annexin V-FITC and propidium iodide staining based flow cytometry (reference value: 85.68 %); type: functional
[19] = molecular target: Receptor-type tyrosine-protein kinase FLT3 (Homo sapiens) (UniProt P36888); assay: Inhibition of FLT3-mediated signalling pathway in human MV4-11 cells assessed as increase in caspase 3 expression upto 20 x GI50 concentration incubated for 6 hrs by western blot analysis; type: cell-based
Chain of Receptor-type tyrosine-protein kinase FLT3 (Homo sapiens) (P36888 whole entry): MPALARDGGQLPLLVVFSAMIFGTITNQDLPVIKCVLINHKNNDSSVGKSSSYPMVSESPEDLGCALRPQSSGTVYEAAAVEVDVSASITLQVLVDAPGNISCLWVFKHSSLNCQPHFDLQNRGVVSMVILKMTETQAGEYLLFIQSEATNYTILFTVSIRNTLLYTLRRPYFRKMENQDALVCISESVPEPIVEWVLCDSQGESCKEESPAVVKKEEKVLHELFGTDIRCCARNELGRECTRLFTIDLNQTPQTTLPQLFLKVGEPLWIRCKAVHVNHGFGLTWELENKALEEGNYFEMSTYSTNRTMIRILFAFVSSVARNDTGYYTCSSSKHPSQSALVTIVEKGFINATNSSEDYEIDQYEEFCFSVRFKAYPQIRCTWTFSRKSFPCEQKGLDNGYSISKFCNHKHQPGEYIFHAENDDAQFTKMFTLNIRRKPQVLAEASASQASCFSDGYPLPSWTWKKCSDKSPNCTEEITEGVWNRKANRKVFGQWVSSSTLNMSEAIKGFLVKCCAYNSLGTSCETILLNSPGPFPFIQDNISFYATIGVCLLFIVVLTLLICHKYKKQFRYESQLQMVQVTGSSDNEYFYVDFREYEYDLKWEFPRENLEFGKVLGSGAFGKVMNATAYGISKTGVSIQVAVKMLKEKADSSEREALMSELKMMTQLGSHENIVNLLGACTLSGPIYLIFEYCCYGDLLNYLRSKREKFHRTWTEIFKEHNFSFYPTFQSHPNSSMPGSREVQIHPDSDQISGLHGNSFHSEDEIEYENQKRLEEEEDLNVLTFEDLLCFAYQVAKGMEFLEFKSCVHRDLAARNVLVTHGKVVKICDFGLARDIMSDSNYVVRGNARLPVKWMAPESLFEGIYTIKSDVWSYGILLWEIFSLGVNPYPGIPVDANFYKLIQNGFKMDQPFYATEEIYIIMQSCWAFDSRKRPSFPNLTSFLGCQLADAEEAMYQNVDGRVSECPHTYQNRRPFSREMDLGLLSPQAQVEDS
In short: (§2)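 Cells lysed in phosphate lysis buffer with protease inhibitors and protein quantified. Western blots probed phospho and total STAT5, AKT, ERK, S6RP and eIF4E, plus full-length and cleaved PARP and caspase-3, with β-actin as loading control. At least two independent experiments.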

U-937 [20] = assay: Induction of apoptosis in human U937 cells assessed as necrotic cells at 1 x GI50 concentration incubated for 48 hrs by annexin V-FITC staining based flow cytometry (reference value: 1.16 %); type: functional
U-937 [21] = assay: Induction of apoptosis in human U937 cells assessed as early apoptotic cells at 5 x GI50 concentration incubated for 48 hrs by annexin V-FITC staining based flow cytometry (reference value: 2.78%); type: functional
U-937 [22] = assay: Induction of apoptosis in human U937 cells assessed as viable cells at 5 x GI50 concentration incubated for 48 hrs by annexin V-FITC staining based flow cytometry (reference value: 86.25 %); type: functional
U-937 [23] = assay: Induction of apoptosis in human U937 cells assessed as late apoptotic cells at 10 x GI50 concentration incubated for 48 hrs by annexin V-FITC staining based flow cytometry (reference value: 9.82 %); type: functional
U-937 [24] = assay: Induction of apoptosis in human U937 cells assessed as viable cells at 10 x GI50 concentration incubated for 48 hrs by annexin V-FITC staining based flow cytometry (reference value: 86.25 %); type: functional
U-937 [25] = assay: Induction of apoptosis in human U937 cells assessed as late apoptotic cells at 20 x GI50 concentration incubated for 48 hrs by annexin V-FITC staining based flow cytometry (reference value: 9.82 %); type: functional
[26] = molecular target: Receptor-type tyrosine-protein kinase FLT3 (Homo sapiens) (UniProt P36888); assay: Inhibition of FLT3-mediated signalling pathway in human U-937 cells assessed as inhibition of eIF4E phosphorylation upto 20 x GI50 concentration incubated for 6 hrs by western blot analysis; type: cell-based; in short: as §2

## CC(=O)N1CCN(c2ccc(Nc3nccc(-c4cn(C)c5ncccc45)n3)cc2)CC1
[1]
  Ki: > 5000 nM
[2]
  Ki: > 5000 nM
[3]
  Ki: 262 nM
[4]
  Ki: 185 nM
Jurkat
  GI50: > 10000 nM
MV4-11 [5]
  Activity: 81.75%
MV4-11 [6]
  Activity: 79.81%
MV4-11 [7]
  Activity: 20.33%
MV4-11 [8]
  Activity: 89.25%
MV4-11 [9]
  Activity: 86.83%
MV4-11 [10]
  Activity: 2.72%
MV4-11 [11]
  Activity: 1.48%
MV4-11 [12]
  Activity: 72.29%
U-937 [13]
  Activity: 7.98%
U-937 [14]
  Activity: 2.15%
U-937 [15]
  Activity: 9.79%
U-937 [16]
  Activity: 2.48%
U-937 [17]
  Activity: 10.31%
U-937 [18]
  Activity: 85.3%
[19]
  Activity: Active
U-937 [20]
  Activity: 1.4%
U-937 [21]
  Activity: 2.55%
U-937 [22]
  Activity: 88.11%
U-937 [23]
  Activity: 12.02%
U-937 [24]
  Activity: 83.36%
U-937 [25]
  Activity: 14.5%
[26]
  inhibition: Active
